Article PMC9053952 (RSC Advances, 2020)
“Also recorded” adds a separate entry of the source. Starred links: 1 amine or outer side, 2 acyl side, 3 side chain; linkers in the order of their positions; H or OH if unused. Non-standard residues stand in square brackets, D forms with d. Residues, ends and D or L forms follow the SMILES beside them. *: point of attachment. X2 = COc1ccc([N+]2=NC(C#N)=NN(c3ccc(-c4cn(CCCC[C@H](N[*:1])C(=O)[*:2])nn4)cc3)[B-]2(F)F)cc1; Octanoyl = CCCCCCCC(=O)*; Dap = NC[C@H](N)C(=O)O

Columns and labels:
[1] = system: parental OVCAR-8 cells; assay: Confocal fluorescence microscopy of parental OVCAR-8 cells; assay type: cell-based; conditions: low expression of GHSR-1a
How it was run: (§1)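 OVCAR-8 cells, either stably transfected with GHSR-1a or parental, were detached with trypsin-free dissociation buffer and seeded at 50 000 cells/well on coverslips. They were cultured overnight in RPMI/10% FBS at 37 °C, 5% CO2. Test compound at 0.1 μM was added in serum-free RPMI for 1 h at 37 °C. Cells were washed three times with PBS, fixed in 4% paraformaldehyde and mounted with DAPI. Confocal settings: ex 559 nm, em 598–698 nm; 40× and 60× objectives.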

[2] = system: OVCAR-8 cells stably transfected with GHSR-1a; assay: Confocal fluorescence microscopy of OVCAR-8 cells transfected with GHSR-1a; assay type: cell-based; conditions: 0.1 μM, 1 h, 37 °C
How it was run: as §1

[3] = target: GHSR-1a (Homo sapiens, UniProt Q92847); assay: Radioligand competitive binding assay, GHSR-1a
How it was run: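 Competition binding used membranes from HEK293 cells transiently transfected with GHSR-1a (50 000 cells/tube) and human [125I]-ghrelin(1–28) (15 000 cpm/tube). Test peptide was run at 10−11 to 10−5 M, with incubation for 20 min at 550 rpm. Unbound radioligand was removed and bound activity gamma-counted. Human ghrelin(1–28) served as reference. IC50 came from nonlinear regression; assays were run in triplicate.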

[4] = Photophysical properties; assay type: physicochemical; conditions: in DMSO; for λabs (absorption maximum): UV-Vis spectrophotometer; for ΦF (fluorescence quantum yield): comparative method, [Ru(bpy)3][PF6]2 as relative standard
How it was run: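 Measurements were made in DMSO. UV-Vis absorption and excitation/emission spectra were recorded. Molar extinction coefficient was taken from the slope of absorbance versus concentration over seven solutions of known concentration. Fluorescence quantum yield was determined by the comparative method against the [Ru(bpy)3][PF6]2 standard.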

[5] = target: GRPR (Homo sapiens, UniProt P30550); assay: Radioligand competitive binding assay, GRPR
How it was run: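 Whole-cell competition binding used PC-3 cells (500 000/vial) grown in F-12K/10% FBS, with [125I]Tyr4-bombesin as radioligand. Test peptide was run at 10−12 to 10−6 M, shaking at 550 rpm for 1 h at 37 °C. Cells were centrifuged, the pellet washed with 50 mM Tris pH 7.4, and bound activity gamma-counted. IC50 came from nonlinear regression; assays were run in triplicate.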

[6] = system: GRPR in PC-3 cells; assay: Blocking study in PC-3 cells with parent peptide 3; assay type: cell-based; conditions: 0.5 μM 7, 1 h, 37 °C; 10-fold molar excess of 3
[7] = system: PC-3 cells; assay: Confocal fluorescence microscopy of PC-3 cells; assay type: cell-based; conditions: 0.5 μM, 1 h, 37 °C
How it was run: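 PC-3 cells, with native GRPR, were detached with trypsin-free dissociation buffer and seeded at 50 000 cells/well on coverslips. They were cultured overnight in F-12K/10% FBS at 37 °C, 5% CO2. Test compound at 0.5 μM was added in serum-free F-12K for 1 h at 37 °C, alone or with a 10-fold molar excess of the unlabelled parent peptide as blocker. Cells were PBS-washed three times, fixed in 4% paraformaldehyde and mounted with DAPI. Confocal settings: ex 559 nm, em 605–705 nm.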

Sequence of GRPR (P30550 whole entry): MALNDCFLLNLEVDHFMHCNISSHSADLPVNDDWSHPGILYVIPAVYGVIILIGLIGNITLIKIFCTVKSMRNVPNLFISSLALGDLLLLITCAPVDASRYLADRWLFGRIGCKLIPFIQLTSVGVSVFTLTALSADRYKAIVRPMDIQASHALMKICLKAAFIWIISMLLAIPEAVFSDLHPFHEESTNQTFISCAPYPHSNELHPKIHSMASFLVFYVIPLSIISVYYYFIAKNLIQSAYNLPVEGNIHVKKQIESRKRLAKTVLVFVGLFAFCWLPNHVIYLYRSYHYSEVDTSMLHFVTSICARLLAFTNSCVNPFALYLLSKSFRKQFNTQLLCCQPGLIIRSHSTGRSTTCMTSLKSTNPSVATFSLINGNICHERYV
Sequence of GHSR-1a (Q92847 whole entry): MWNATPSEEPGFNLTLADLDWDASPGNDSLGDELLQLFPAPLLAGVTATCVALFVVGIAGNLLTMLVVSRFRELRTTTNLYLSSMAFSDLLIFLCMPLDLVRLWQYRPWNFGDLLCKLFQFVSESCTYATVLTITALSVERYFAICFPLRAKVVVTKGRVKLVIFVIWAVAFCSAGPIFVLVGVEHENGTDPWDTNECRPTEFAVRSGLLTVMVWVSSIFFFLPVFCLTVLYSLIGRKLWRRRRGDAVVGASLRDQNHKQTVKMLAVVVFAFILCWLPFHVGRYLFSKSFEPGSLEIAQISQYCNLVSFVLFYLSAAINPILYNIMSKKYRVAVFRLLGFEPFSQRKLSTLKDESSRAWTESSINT

SMILES: CCCCCCCC(=O)NC[C@H](NC(=O)[C@H](CO)NC(=O)CN)C(=O)N[C@@H](Cc1ccccc1)C(=O)N[C@@H](CC(C)C)C(=O)N[C@@H](CO)C(=O)N1CCC[C@H]1C(=O)N[C@H](C(=O)N[C@@H](CCCCn1cc(-c2ccc(N3N=C(C#N)N=[N+](c4ccc(OC)cc4)[B-]3(F)F)cc2)nn1)C(N)=O)[C@@H](C)O [Compound 5, [Dpr(octanoyl)^3,Thr^8,Lys(triazole-formazanate)^9]ghrelin(1–9)] (H-GS[Dap](Octanoyl)FLSPT[X2]-NH2; N-terminus assumed)
- cellular uptake (red emission) [1]: minimal uptake of 5
- specific binding for GHSR-1a by confocal fluorescence microscopy [2]: specific binding of 5 for GHSR-1a
- IC50 [3]: 89 nM
- receptor affinity relative to parent peptide (in words) ([3]; vs parent peptide 2, GHSR-1a): decrease in receptor affinity
- λem (emission maximum) [4]: 688 nm
- λabs (absorption maximum) [4]: 560 nm
- ΦF (fluorescence quantum yield) [4]: 21%

SMILES: CCCC[C@H](NC(=O)[C@H](Cc1ccccc1)NC(=O)[C@H](Cc1c[nH]cn1)NC(=O)CCNC(=O)[C@@H](NC(=O)[C@H](C)NC(=O)[C@H](Cc1c[nH]c2ccccc12)NC(=O)[C@H](CCC(N)=O)NC(=O)[C@@H](Cc1ccccc1)NC(=O)COCC(=O)NCCOCCOCCOCCOCCOCCOCCOCCOCCn1cc(-c2ccc([N+]3=NC(C#N)=NN(c4ccc(OC)cc4)[B-]3(F)F)cc2)nn1)C(C)C)C(N)=O [Compound 7] (HELM PEPTIDE1{[COc1ccc(N2N=C(C#N)N=[N+](c3ccc(-c4cn(CCOCCOCCOCCOCCOCCOCCOCCOCCNC(=O)COCC(=O)[*:2])nn4)cc3)[B-]2(F)F)cc1].[dF].Q.W.A.V.[bAla].H.F.[Nle].[am]}$$$$V2.0)
- IC50 [5]: 16.3 nM
- receptor affinity relative to parent peptide (in words) ([5]; vs parent peptide 3, GRPR): decrease in receptor affinity
- displacement by parent peptide 3 [6]: displacement of 7 by 10-fold molar excess of 3
- specific binding for GRPR by confocal fluorescence microscopy [7]: analogue 7 for GRPR was demonstrated; also recorded: specific binding of analogue 7 to GRPR
- λem (emission maximum) [4]: 690 nm
- λabs (absorption maximum) [4]: 555 nm
- ΦF (fluorescence quantum yield) [4]: 12%
- ε (molar extinction coefficient) ([4]; slope of absorbance against concentration, seven solutions): 31 900 M^−1 cm^−1
